The text below walks through data of the array DNA melting data of Ke et al. (doi:10.1101/2024.01.08.574731).

Data set [1] in a line: folding enthalpy; higher = less favourable; fluorescence melt of hairpins on a sequencing array, two-state fit. Conditions: sodium 0.088 M. A digest of the protocol: (§1)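 In 50 mM Na-HEPES pH 8.0 containing 25 mM NaCl, hairpins from the library on a sequenced MiSeq flow cell were imaged for Cy3 fluorescence at 2.5 °C steps up to 60 °C, with Cy3 and quencher oligos annealed. After normalisation to pre-quench Cy3 and to control constructs, two-state fits with bootstrapping gave melting temperature and folding enthalpy. Four replicates were combined by inverse-variance weighting, and fitted temperatures were shifted up by 9.35 °C to match UV melts.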

A short description of data set [2]: melting temperature; fluorescence melt of hairpins on a sequencing array, two-state fit, raised by 9.35 °C to match UV melts. The conditions noted are these: sodium 0.088 M. The method in brief:
as §1

In the case of GAAGCACGAAAGTGGTTC (((.(((....))).))), the folding enthalpy in data set [1] is -31.6 kcal/mol. The Tm in data set [2] was determined as 61.3 °C.

Consider GATCGCCTAGCGATC ((((((...)))))), for which the folding enthalpy in data set [1] was -30.6 kcal/mol. In addition, the Tm in data set [2] was determined as 68.6 °C.

In the case of GTTAATCGAAAGATAAC (((.(((....)))))), the folding enthalpy in data set [1] is -16.8 kcal/mol. For the same sequence, in data set [2], the Tm came out at 30.1 °C.

On to GAGGTAGCGAAAGCTCTC (((..(((....)))))), for which, in data set [1], the folding enthalpy was -13.6 kcal/mol. Further, the Tm in data set [2] is 38 °C.

On to GAGGTGCGAAAGCATCTC (((.(((....))).))), for which the folding enthalpy in data set [1] was -34 kcal/mol. The Tm in data set [2] turned out to be 59.3 °C.

Regarding GAGTTGCGAAAGCAGCTC (((.(((....))).))), the folding enthalpy in data set [1] is -32.4 kcal/mol. Further, the Tm in data set [2] worked out at 62.1 °C.

As to GTGTCCCGAAAGGGTCAC (((.(((....))).))), in data set [1], the folding enthalpy was -30.8 kcal/mol. Moreover, the Tm in data set [2] was 57.9 °C.

GCTTGCACGAAAGTGAGC (((..(((....)))))): in data set [1], the folding enthalpy is -17.3 kcal/mol. The Tm in data set [2] came out at 44.4 °C.

Consider GTGTCACGAAAGTGTCAC (((.(((....))).))), for which the folding enthalpy in data set [1] is -40.4 kcal/mol. For the same sequence, the Tm in data set [2] was determined as 53.5 °C.

With GCACCGCGAAAGCGACGC ((..(((....)))..)), the folding enthalpy in data set [1] was -15.6 kcal/mol. In addition, the Tm in data set [2] amounted to 47.2 °C.

Consider GATCATACCAATGATC ((((((....)))))), for which the folding enthalpy in data set [1] is -39.4 kcal/mol. Further, in data set [2], the Tm came out at 48.4 °C.

GTATTCGAAAGAATAC ((((((....)))))): the folding enthalpy in data set [1] is -35.7 kcal/mol. The Tm in data set [2] was determined as 54.6 °C.

On to GGAGGTGAAAACCTCC ((((((....)))))), for which the folding enthalpy in data set [1] was -33.8 kcal/mol. Moreover, the Tm in data set [2] came to 66.2 °C.

Consider GCTCCAGGAAACCAGAGC ((((..(....)..)))), for which the folding enthalpy in data set [1] was -19.4 kcal/mol. Besides, the Tm in data set [2] worked out at 34.4 °C.

Consider GCGTAATAACGC ((((....)))), for which the folding enthalpy in data set [1] was -21.1 kcal/mol. The Tm in data set [2] turned out to be 51.6 °C.

As for GATCACGAAAGTGTCATC ((((((....)))..))), the folding enthalpy in data set [1] is -13.8 kcal/mol. Besides, the Tm in data set [2] came to 31.5 °C.

On to GATCGTGGAACGATC ((((((...)))))), for which the folding enthalpy in data set [1] was -35.7 kcal/mol. Besides, in data set [2], the Tm was found to be 66.8 °C.

In the case of GCTCGGCGAAAGCGGTGC ((.(.((....)).).)), the folding enthalpy in data set [1] is -13 kcal/mol. For the same sequence, the Tm in data set [2] was 57.6 °C.

On to GCTCGAGGAAACTCGGGC ((.((((....)))).)), for which the folding enthalpy in data set [1] was -38.9 kcal/mol. The Tm in data set [2] was found to be 59.9 °C.

Consider GAATCGGGAAACTGATTC (((((.(....).))))), for which the folding enthalpy in data set [1] is -38.9 kcal/mol. For the same sequence, the Tm in data set [2] came to 45.5 °C.

Turning to GGGGAGGCGAAAGCCCCC (((..(((....)))))), in data set [1], the folding enthalpy was -14.2 kcal/mol. Moreover, the Tm in data set [2] amounted to 64.5 °C.

Turning to GCCCGAGGAAACTCAGGC (((.(((....))).))), in data set [1], the folding enthalpy was -27.2 kcal/mol. Further, in data set [2], the Tm came to 45.1 °C.

On to GATCACCGGTGTGATC ((((((....)))))), for which the folding enthalpy in data set [1] is -38 kcal/mol. Further, the Tm in data set [2] was determined as 54.8 °C.

With GTAATCCCGAAAGGGTAC (((..(((....)))))), in data set [1], the folding enthalpy was -11.1 kcal/mol. Moreover, the Tm in data set [2] was 27.5 °C.

Take GCTTATACGAAAGTAAGC (((..(((....)))))): the folding enthalpy in data set [1] was -21.5 kcal/mol. Further, in data set [2], the Tm is 37.4 °C.

For GTAGACGGAAACGCCTAC ((((.((....)).)))), in data set [1], the folding enthalpy was -32.3 kcal/mol. The Tm in data set [2] is 45.3 °C.

GATCCTTGAGAGGATC ((((((....)))))): the folding enthalpy in data set [1] was -42.5 kcal/mol. In addition, in data set [2], the Tm came to 53.6 °C.

For the sequence GATCACTGCGGTGATC ((((((....)))))), in data set [1], the folding enthalpy was -38 kcal/mol. The Tm in data set [2] was found to be 61.9 °C.

On to GATCGTTATACGATC ((((((...)))))), for which the folding enthalpy in data set [1] was -36.4 kcal/mol. For the same sequence, the Tm in data set [2] was determined as 57.9 °C.

In the case of GTCAACGAAAGTTGCGAC ((((((....)))..))), the folding enthalpy in data set [1] was -17.7 kcal/mol. Besides, the Tm in data set [2] turned out to be 46.6 °C.

For GGTTCGGGAAACTGGACC (((.(.(....).).))), in data set [1], the folding enthalpy is -29.2 kcal/mol. Moreover, the Tm in data set [2] was found to be 41.2 °C.

Consider GATCTATTACTAGATC ((((((....)))))), for which the folding enthalpy in data set [1] was -32.4 kcal/mol. The Tm in data set [2] came to 39.2 °C.

Consider GTTGGTGGAAACGCTAAC (((.(.(....).).))), for which the folding enthalpy in data set [1] is -14 kcal/mol. For the same sequence, the Tm in data set [2] stood at 30.7 °C.

For GCGCCCGAAAGGGCACGC ((((((....)))..))), the folding enthalpy in data set [1] is -13.4 kcal/mol. In data set [2], the Tm is 63.3 °C.

As to GTCATGTCGAAAGACGAC (((..(((....)))))), the folding enthalpy in data set [1] is -14.8 kcal/mol. The Tm in data set [2] turned out to be 38 °C.

Consider GATACCCCGAAAGGGATC (((..(((....)))))), for which, in data set [1], the folding enthalpy was -12.4 kcal/mol. Further, the Tm in data set [2] was found to be 33.3 °C.

With GTAAGCCGAAAGGCCTAC (((.(((....))).))), the folding enthalpy in data set [1] was -13.7 kcal/mol. Besides, in data set [2], the Tm is 39.4 °C.
